# ChEMBL document CHEMBL2424530, “Synthesis, biological evaluation and molecular docking studies of pyrazole derivatives coupling with a thiourea moiety as novel CDKs inhibitors” (Eur J Med Chem, 2013)
# Key:
# A549 [1] = assay: Cytotoxicity against human A549 cells assessed as growth inhibition after 24 to 48 hrs by CCK8 assay; type: functional, cell-based
# In short: (§1)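 CCK8 proliferation assay: 1-5 × 10³ cells per well grew for 12 h, then were exposed to increasing compound concentrations in 10% FBS for 24 or 48 h. CCK8 dye was added for 1-2 h and plates were read on a multilabel counter. Percent inhibition or IC₅₀ was calculated against DMSO-treated control wells.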
# [2] = target: Cyclin-dependent kinase 2 (Homo sapiens, UniProt P24941); assay: Inhibition of human N-terminal hexahistidine-tagged CDK2 expressed in baculovirus infected Sf21 cells using histone H1 as substrate after 10 mins in presence of [gamma-32P]-ATP
# [3] = Cytotoxicity against human H460 cells assessed as growth inhibition after 24 to 48 hrs by CCK8 assay; type: functional, cell-based; settings: NCI-H460; in short: as §1
# MCF7 = assay: Cytotoxicity against human MCF7 cells assessed as growth inhibition after 24 to 48 hrs by CCK8 assay; type: functional, cell-based; in short: as §1
# A549 [4] = assay: Cell cycle arrest in human A549 cells assessed as accumulation at G2/M phase at 1 uM after 36 hrs by propidium iodide staining-based FACS flow cytometric analysis (reference value: 2.09%); type: functional
# A549 [5] = assay: Cell cycle arrest in human A549 cells assessed as accumulation at G0/G1 phase at 2 uM after 36 hrs by propidium iodide staining-based FACS flow cytometric analysis (reference value: 57.07%); type: functional
# [6] = target: Cyclin-dependent kinase 5 (Homo sapiens, UniProt Q00535); assay: Inhibition of CDK5 (unknown origin) using histone H1 as substrate after 10 mins in presence of [gamma-32P]-ATP
# Chain of Cyclin-dependent kinase 5 (Q00535 whole entry): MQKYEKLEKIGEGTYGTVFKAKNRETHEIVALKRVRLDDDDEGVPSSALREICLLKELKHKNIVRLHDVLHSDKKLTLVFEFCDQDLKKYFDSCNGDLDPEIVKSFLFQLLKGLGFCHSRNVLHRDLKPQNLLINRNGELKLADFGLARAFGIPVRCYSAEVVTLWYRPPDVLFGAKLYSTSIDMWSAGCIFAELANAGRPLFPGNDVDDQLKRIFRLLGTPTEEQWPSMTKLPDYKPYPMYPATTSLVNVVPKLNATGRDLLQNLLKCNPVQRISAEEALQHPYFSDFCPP
# In short: (§2)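 Radiometric kinase reaction in 50 mM Tris-HCl with ATP plus γ-³²P ATP, 10 mM MgCl₂, 5 mM DTT and histone H1 substrate. It ran 10 min with inhibitor and was stopped with 30% phosphoric acid. Mixtures were spotted on P81 paper and washed five times with 10 mM Tris-HCl (pH 8.0)/0.1 M NaCl. Spot radioactivity was imaged, and IC₅₀ was the concentration giving 50% inhibition.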
# A549 [7] = assay: Cell cycle arrest in human A549 cells assessed as accumulation at G2/M phase at 2 uM after 36 hrs by propidium iodide staining-based FACS flow cytometric analysis (reference value: 2.09%); type: functional
# [8] = target: Cyclin-dependent kinase 4 (Homo sapiens, UniProt P11802); assay: Inhibition of CDK4 (unknown origin) using histone H1 as substrate after 10 mins in presence of [gamma-32P]-ATP; in short: as §2
# Chain of Cyclin-dependent kinase 4 (P11802 whole entry): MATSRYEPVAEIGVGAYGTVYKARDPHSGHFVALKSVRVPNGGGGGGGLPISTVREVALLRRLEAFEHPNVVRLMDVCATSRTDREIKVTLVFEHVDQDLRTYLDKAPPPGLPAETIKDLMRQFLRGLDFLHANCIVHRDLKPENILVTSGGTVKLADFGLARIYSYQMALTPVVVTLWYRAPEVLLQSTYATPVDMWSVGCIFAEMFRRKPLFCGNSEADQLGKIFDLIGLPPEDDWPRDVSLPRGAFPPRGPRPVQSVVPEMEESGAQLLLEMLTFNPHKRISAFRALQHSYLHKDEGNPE
# A549 [9] = assay: Cell cycle arrest in human A549 cells assessed as accumulation at S phase at 1 uM after 36 hrs by propidium iodide staining-based FACS flow cytometric analysis (reference value: 40.84%); type: functional
# A549 [10] = assay: Cell cycle arrest in human A549 cells assessed as accumulation at S phase at 2 uM after 36 hrs by propidium iodide staining-based FACS flow cytometric analysis (reference value: 40.84%); type: functional
# A549 [11] = assay: Cell cycle arrest in human A549 cells assessed as accumulation at G2/M phase at 0.5 uM after 36 hrs by propidium iodide staining-based FACS flow cytometric analysis (reference value: 2.09%); type: functional
# [12] = target: Cyclin-dependent kinase 1 (Homo sapiens, UniProt P06493); assay: Inhibition of CDK1 (unknown origin) using histone H1 as substrate after 10 mins in presence of [gamma-32P]-ATP; in short: as §2
# Chain of Cyclin-dependent kinase 1 (P06493 whole entry): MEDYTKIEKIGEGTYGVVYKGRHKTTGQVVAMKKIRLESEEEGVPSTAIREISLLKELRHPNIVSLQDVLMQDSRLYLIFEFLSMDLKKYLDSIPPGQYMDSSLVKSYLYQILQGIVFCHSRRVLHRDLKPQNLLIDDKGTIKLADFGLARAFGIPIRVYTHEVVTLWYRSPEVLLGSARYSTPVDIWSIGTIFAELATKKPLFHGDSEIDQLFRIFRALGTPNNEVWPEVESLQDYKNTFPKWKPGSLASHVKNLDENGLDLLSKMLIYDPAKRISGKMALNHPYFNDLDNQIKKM
# A549 [13] = assay: Cell cycle arrest in human A549 cells assessed as accumulation at subG0 phase at 2 uM after 36 hrs by propidium iodide staining-based FACS flow cytometric analysis relative to control; type: functional
# A549 [14] = assay: Cell cycle arrest in human A549 cells assessed as accumulation at G0/G1 phase after 36 hrs by propidium iodide staining-based FACS flow cytometric analysis; type: functional
# [15] = target: Cyclin-dependent kinase 7 (Homo sapiens, UniProt P50613); assay: Inhibition of CDK7 (unknown origin) using histone H1 as substrate after 10 mins in presence of [gamma-32P]-ATP; in short: as §2
# Chain of Cyclin-dependent kinase 7 (P50613 whole entry, the tested form may be a part): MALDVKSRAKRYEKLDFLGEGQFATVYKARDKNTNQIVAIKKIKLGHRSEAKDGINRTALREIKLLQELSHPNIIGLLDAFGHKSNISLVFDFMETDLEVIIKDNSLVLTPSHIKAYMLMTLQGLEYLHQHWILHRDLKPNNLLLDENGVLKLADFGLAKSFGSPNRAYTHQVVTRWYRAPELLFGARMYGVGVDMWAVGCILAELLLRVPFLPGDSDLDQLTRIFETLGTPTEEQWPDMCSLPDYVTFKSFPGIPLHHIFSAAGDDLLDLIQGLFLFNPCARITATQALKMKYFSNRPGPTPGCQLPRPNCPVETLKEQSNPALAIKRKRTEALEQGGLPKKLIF
# [16] = target: Epidermal growth factor receptor (Homo sapiens, UniProt P00533); assay: Inhibition of human C-terminal EGFR tyrosine kinase domain
# Chain of Epidermal growth factor receptor (P00533 whole entry, the tested form may be a part): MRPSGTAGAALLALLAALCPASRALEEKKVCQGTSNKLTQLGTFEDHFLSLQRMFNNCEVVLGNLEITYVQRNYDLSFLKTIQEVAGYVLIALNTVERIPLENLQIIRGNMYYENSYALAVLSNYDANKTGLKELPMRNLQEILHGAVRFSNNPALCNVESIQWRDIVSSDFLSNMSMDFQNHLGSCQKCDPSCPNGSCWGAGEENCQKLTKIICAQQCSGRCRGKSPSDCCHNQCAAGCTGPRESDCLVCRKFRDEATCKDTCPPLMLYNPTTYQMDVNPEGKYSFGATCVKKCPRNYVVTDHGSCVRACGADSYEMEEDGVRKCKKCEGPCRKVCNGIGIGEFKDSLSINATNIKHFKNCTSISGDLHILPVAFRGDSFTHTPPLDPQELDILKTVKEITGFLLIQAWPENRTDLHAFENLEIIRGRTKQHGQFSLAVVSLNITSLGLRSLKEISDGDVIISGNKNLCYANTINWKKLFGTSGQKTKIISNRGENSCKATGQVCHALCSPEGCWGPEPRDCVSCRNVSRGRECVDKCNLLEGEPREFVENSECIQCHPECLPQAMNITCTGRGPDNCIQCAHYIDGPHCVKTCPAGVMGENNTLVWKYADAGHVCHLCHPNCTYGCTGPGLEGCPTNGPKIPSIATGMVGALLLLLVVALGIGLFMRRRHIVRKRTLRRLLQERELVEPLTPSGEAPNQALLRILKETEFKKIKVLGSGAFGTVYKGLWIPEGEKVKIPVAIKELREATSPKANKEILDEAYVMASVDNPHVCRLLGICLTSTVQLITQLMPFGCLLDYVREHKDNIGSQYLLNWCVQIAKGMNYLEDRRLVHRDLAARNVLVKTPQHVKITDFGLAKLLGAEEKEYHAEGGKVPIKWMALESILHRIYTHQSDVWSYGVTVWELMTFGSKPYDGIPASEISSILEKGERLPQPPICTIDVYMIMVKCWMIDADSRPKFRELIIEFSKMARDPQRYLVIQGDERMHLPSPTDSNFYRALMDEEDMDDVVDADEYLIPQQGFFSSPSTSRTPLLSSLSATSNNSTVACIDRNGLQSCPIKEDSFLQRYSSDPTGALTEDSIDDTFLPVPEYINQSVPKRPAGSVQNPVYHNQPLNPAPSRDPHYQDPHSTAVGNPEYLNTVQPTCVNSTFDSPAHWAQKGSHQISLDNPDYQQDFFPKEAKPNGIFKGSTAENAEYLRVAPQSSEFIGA
# [17] = target: Vascular endothelial growth factor receptor 2 (Homo sapiens, UniProt P35968); assay: Inhibition of human VEGFR2 tyrosine kinase domain (Asp807 to Val1356) using poly-(Glu4-Tyr) as substrate incubated for 15 mins prior to ATP addition measured after 40 mins by DELFIA
# Chain of Vascular endothelial growth factor receptor 2 (P35968 whole entry, the tested form may be a part): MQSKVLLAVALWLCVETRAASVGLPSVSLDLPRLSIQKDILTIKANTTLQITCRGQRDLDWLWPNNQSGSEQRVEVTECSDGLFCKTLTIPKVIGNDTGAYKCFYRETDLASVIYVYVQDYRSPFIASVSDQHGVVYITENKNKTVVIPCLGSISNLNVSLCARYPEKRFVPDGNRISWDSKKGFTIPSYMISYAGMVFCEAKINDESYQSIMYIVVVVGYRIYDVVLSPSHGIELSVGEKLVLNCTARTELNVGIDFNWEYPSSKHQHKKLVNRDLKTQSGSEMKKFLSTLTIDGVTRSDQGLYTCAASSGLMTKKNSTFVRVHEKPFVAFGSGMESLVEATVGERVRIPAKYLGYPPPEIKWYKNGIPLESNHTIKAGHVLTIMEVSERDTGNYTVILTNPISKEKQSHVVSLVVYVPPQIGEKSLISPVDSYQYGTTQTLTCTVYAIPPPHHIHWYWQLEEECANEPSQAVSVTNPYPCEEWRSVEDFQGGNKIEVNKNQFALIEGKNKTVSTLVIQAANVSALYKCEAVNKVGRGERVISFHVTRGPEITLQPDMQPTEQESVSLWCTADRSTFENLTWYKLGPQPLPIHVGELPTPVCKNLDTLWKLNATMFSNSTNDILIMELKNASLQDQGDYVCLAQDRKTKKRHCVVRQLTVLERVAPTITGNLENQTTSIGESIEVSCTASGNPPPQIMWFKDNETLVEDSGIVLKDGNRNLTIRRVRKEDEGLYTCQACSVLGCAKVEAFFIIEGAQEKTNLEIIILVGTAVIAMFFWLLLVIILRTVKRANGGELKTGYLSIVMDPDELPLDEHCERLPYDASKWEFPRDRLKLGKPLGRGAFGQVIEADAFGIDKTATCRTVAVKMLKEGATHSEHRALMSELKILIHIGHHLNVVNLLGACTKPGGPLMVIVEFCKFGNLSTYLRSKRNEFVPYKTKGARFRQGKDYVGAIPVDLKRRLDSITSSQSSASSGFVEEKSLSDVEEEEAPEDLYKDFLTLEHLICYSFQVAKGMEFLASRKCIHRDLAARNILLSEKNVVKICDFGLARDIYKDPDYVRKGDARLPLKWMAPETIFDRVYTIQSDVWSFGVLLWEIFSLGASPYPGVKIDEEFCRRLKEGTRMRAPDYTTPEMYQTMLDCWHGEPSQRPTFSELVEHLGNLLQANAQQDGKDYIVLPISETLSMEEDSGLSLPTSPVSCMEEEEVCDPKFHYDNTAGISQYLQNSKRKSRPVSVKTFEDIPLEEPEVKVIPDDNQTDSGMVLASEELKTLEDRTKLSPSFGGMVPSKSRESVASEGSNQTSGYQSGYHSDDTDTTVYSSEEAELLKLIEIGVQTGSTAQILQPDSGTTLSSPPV
# A549 [18] = assay: Cell cycle arrest in human A549 cells assessed as accumulation at G0/G1 phase at 0.5 uM after 36 hrs by propidium iodide staining-based FACS flow cytometric analysis (reference value: 57.07%); type: functional
# A549 [19] = assay: Cell cycle arrest in human A549 cells assessed as accumulation at G0/G1 phase at 1 uM after 36 hrs by propidium iodide staining-based FACS flow cytometric analysis (reference value: 57.07%); type: functional
# A549 [20] = assay: Cell cycle arrest in human A549 cells assessed as accumulation at subG0 phase at 0.5 uM after 36 hrs by propidium iodide staining-based FACS flow cytometric analysis relative to control; type: functional
# [21] = target: Cyclin-dependent kinase 6 (Homo sapiens, UniProt Q00534); assay: Inhibition of CDK6 (unknown origin) using histone H1 as substrate after 10 mins in presence of [gamma-32P]-ATP; in short: as §2
# Chain of Cyclin-dependent kinase 6 (Q00534 whole entry): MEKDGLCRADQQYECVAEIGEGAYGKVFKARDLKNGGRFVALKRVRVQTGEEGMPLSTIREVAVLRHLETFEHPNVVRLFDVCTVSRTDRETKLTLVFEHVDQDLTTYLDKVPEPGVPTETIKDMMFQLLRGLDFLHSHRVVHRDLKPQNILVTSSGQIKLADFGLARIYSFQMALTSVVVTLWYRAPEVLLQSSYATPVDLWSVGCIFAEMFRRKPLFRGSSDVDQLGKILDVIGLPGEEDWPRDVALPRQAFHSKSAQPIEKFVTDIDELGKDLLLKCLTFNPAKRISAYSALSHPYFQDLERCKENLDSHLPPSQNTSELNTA
# A549 [22] = assay: Cell cycle arrest in human A549 cells assessed as accumulation at subG0 phase at 1 uM after 36 hrs by propidium iodide staining-based FACS flow cytometric analysis relative to control; type: functional
# A549 [23] = assay: Cell cycle arrest in human A549 cells assessed as accumulation at S phase at 0.5 uM after 36 hrs by propidium iodide staining-based FACS flow cytometric analysis (reference value: 40.84%); type: functional
SMILES,IC50 (A549 [1]) [nM],IC50 [2] [nM],IC50 [3] [nM],IC50 (MCF7) [nM],also measured
O=C(NC(=S)Nc1ccc(Cl)cc1)c1cn(-c2ccccc2)nc1-c1ccccc1,3200,71,4020,6230,
Cc1ccc(-c2nn(-c3ccccc3)cc2C(=O)NC(=S)Nc2ccc(Cl)cc2)cc1,3170,63,3650,6210,
COc1ccc(NC(=S)NC(=O)c2cn(-c3ccccc3)nc2-c2ccc(OC)cc2)cc1,750,25,2570,4210,Activity (A549 [4]): 2.99%; Activity (A549 [5]): 64%; IC50 [6]: 1090 nM; Activity (A549 [7]): 7.52%; IC50 [8]: 35 nM; Activity (A549 [9]): 34.48%; Activity (A549 [10]): 28.48%; Activity (A549 [11]): 8.04%; IC50 [12]: 522 nM; Activity (A549 [13]): 0%; Activity (A549 [14]): Dose-dependent effect; IC50 [15]: 1420 nM; IC50 [16]: > 5000 nM; IC50 [17]: > 5000 nM; Activity (A549 [18]): 59.49%; Activity (A549 [19]): 62.53%; Activity (A549 [20]): 0%; IC50 [21]: 29 nM; Activity (A549 [22]): 0%; Activity (A549 [23]): 32.47%
COc1ccc(-c2nn(-c3ccccc3)cc2C(=O)NC(=S)Nc2ccc(Cl)cc2)cc1,1310,30,3010,4760,
Cc1ccc(-c2nn(-c3ccccc3)cc2C(=O)NC(=S)Nc2ccc(F)cc2)cc1,3420,41,3980,6420,
O=C(NC(=S)Nc1ccc(F)cc1)c1cn(-c2ccccc2)nc1-c1ccc(F)cc1,3540,49,3240,5610,
Cc1ccc(NC(=S)NC(=O)c2cn(-c3ccccc3)nc2-c2ccc(F)cc2)cc1,2080,43,2980,5440,
COc1ccc(-c2nn(-c3ccccc3)cc2C(=O)NC(=S)Nc2ccc(C)cc2)cc1,1250,29,2880,4630,
COc1ccc(NC(=S)NC(=O)c2cn(-c3ccccc3)nc2-c2ccc(Cl)cc2)cc1,2270,37,3010,5240,IC50 [6]: 1360 nM; IC50 [8]: 40 nM; IC50 [12]: 571 nM; IC50 [15]: 1650 nM; IC50 [16]: > 5000 nM; IC50 [17]: > 5000 nM; IC50 [21]: 42 nM
O=C(NC(=S)Nc1ccc(Cl)cc1)c1cn(-c2ccccc2)nc1-c1ccc(Cl)cc1,3150,58,3260,5360,
